Data reported in ChEMBL document CHEMBL5325493, “Discovery of AD258 as a Sigma Receptor Ligand with Potent Antiallodynic Activity” (J Med Chem, 2023).
Active and inactive are the calls of the source. The rule behind the calls is not given here.

Columns and labels:
[1] = biological target: Sigma non-opioid intracellular receptor 1 (Rattus norvegicus) (UniProt Q9R0C9); experiment: Selectivity ratio of Ki for binding affinity to rat liver homogenate S1R incubated for 2 hrs in absence of phenytoin to Ki for binding affinity to rat liver homogenate S1R incubated for 2 hrs in presence of phenytoin; type: tissue-based
Sigma non-opioid intracellular receptor 1 (Rattus norvegicus), sequence (Q9R0C9 whole entry): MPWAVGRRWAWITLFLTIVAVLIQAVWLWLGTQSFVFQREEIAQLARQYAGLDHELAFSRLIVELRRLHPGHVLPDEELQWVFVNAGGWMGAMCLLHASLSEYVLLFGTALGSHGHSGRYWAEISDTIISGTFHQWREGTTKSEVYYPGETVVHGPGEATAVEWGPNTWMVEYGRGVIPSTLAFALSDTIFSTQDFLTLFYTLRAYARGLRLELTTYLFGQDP

[2] = Cytotoxicity against HCE cells at 50 to 100 uM […] by LDH assay; type: toxicity, cell-based; conditions: human, 1.25 h, dose 50-100 µM
[3] = Cytotoxicity against HCE cells assessed as reduction in cell viability at above 20 uM incubated for 1 hr by MTT assay; type: toxicity, cell-based; conditions: human
In short: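 HCE cells in MEM with 10% FBS, grown to 80–90% confluence. Exposed to compounds in free medium for 20 h. MTT (5 mg/mL in PBS, 1:5 of medium volume) then added for 1 h; formazan dissolved in DMSO and read at 540 nm. Viability expressed as % of untreated cells; three independent experiments.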

[4] = Cytotoxicity against HCE cells assessed as reduction in cell viability at 100 uM […] by MTT assay; type: toxicity, cell-based; conditions: human
[5] = system: Mus musculus; experiment: Anti-allodynic activity against capsaicin-induced d sc dosed wild type CD1 mouse allodynia model assessed as reversal of capsaicin induced hypersensitivity by measuring latency value preincubated for 30 mins followed by capsaicin addition (reference value: 13.51 +/- 1.93 sec); type: functional; conditions: dose 10-40 mg/kg
[6] = system: Mus musculus; experiment: Anti-allodynic activity against capsaicin-induced wild type CD1 mouse allodynia model assessed as reversal of capsaicin induced hypersensitivity by measuring latency value at 20 mg/kg, sc preincubated for 5 with […] followed by compound addition for 30 mins prior to capsaicin stimulation; type: functional, organism-based
[7] = biological target: Sigma non-opioid intracellular receptor 1 (Homo sapiens, UniProt Q99720); experiment: Binding affinity to S1R (unknown origin)
Sigma non-opioid intracellular receptor 1 (Homo sapiens, UniProt Q99720), sequence (Q99720 whole entry): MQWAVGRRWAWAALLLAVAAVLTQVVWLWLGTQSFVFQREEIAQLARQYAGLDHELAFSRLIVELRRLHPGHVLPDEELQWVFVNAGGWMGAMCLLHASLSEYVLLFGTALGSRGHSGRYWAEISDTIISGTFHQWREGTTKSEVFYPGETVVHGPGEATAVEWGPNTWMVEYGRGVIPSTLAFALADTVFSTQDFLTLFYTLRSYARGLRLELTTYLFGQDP
In short: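 Rat liver homogenates from male Sprague Dawley rats in 50 mM Tris pH 8. […] Incubated 120 min at 37 °C, then filtration and scintillation counting. Ki is the mean ± SD of at least two experiments in duplicate.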

[8] = biological target: Sigma intracellular receptor 2 (Homo sapiens, UniProt Q5BJF2); experiment: Binding affinity to S2R (unknown origin)
Sigma intracellular receptor 2, sequence (Q5BJF2 whole entry): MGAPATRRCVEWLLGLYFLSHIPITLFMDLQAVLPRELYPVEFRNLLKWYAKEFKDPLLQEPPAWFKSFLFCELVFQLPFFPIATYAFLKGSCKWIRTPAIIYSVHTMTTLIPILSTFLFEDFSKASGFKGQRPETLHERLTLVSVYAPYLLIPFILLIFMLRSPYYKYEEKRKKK

[9] = Toxicity in wild type CD1 mouse assessed as effect on motor coordination at 60 mg/kg, sc measured upto 240 mins by rotarod test; type: organism-based; conditions: in vivo, 4 h
In short: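 Female CD1 mice, 25–30 g. Latency to fall from the rotarod was recorded immediately before and several times after s.c. dosing, over 4 h; vehicle was DMSO 5% in saline. Mean ± SEM from 6–7 animals; 2-way repeated measures ANOVA followed by Student–Newman–Keuls test against time 0.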

[10] = system: Mus musculus; experiment: Anti-allodynic activity against capsaicin-induced wild type CD1 mouse allodynia model assessed as reversal of capsaicin induced hypersensitivity by measuring latency value at 40 mg/kg, sc preincubated for 5 with […] followed by compound addition for 30 mins prior to capsaicin stimulation; type: functional, organism-based
In short: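 Female CD1 mice, 25–30 g, acclimated at least 1 week. Mechanical allodynia induced by intraplantar capsaicin; read-out is response latency to mechanical stimulation of the paw. Compound given s.c.; the S1R agonist PRE-084 (32 mg/kg, s.c.) was co-administered to test reversal. Values are mean ± SEM from 6–9 animals per group.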

[11] = system: Mus musculus; experiment: Anti-allodynic activity against capsaicin-induced wild type CD1 mouse allodynia model assessed as reversal of capsaicin induced hypersensitivity by measuring latency value at 0.6 to 1.25 mg/kg, sc preincubated for 30 mins followed by capsaicin addition (reference value: 13.51 +/- 1.93 sec); type: functional, organism-based; conditions: dose 0.6-1.25 mg/kg
[12] = system: Mus musculus; experiment: Anti-allodynic activity against capsaicin-induced wild type CD1 mouse allodynia model assessed as reversal of capsaicin induced hypersensitivity by measuring latency value at 1.25 mg/kg, sc preincubated for 5 with […] followed by compound addition for 30 mins prior to capsaicin stimulation; type: functional, organism-based
[13] = Toxicity in wild type CD1 mouse assessed as effect on motor coordination at 1.25 mg/kg, sc measured upto 240 mins by rotarod test; type: organism-based; conditions: in vivo, time < 240 hrs
In short: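 Female CD1 mice on rotarod; latency to fall recorded immediately before and at several times over 4 h after s.c. dosing. Vehicle was 5% DMSO in saline; pregabalin 60 mg/kg s.c. served as the motor-deficit control. Mean ± SEM from 6–7 animals, analysed by 2-way repeated-measures ANOVA with Student–Newman–Keuls test.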

[14] = biological target: Mu-type opioid receptor (Homo sapiens) (UniProt P35372); experiment: Inhibition of MOR (unknown origin) at 1 uM relative to control
Mu-type opioid receptor (Homo sapiens), sequence (P35372 whole entry): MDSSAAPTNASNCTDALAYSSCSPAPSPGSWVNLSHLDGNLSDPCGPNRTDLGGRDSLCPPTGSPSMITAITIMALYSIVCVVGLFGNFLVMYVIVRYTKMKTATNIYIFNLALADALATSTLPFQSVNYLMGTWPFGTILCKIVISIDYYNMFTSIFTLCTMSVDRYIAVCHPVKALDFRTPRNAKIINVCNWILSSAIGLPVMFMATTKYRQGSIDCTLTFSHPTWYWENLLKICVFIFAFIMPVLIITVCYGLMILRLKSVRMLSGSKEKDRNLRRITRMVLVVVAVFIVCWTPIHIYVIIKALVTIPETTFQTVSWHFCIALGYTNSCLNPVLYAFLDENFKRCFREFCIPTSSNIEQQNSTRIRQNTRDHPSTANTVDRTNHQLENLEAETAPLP

[15] = biological target: Delta-type opioid receptor (Homo sapiens) (UniProt P41143); experiment: Inhibition of DOR (unknown origin) at 1 uM relative to control
Delta-type opioid receptor (Homo sapiens), sequence (P41143 whole entry): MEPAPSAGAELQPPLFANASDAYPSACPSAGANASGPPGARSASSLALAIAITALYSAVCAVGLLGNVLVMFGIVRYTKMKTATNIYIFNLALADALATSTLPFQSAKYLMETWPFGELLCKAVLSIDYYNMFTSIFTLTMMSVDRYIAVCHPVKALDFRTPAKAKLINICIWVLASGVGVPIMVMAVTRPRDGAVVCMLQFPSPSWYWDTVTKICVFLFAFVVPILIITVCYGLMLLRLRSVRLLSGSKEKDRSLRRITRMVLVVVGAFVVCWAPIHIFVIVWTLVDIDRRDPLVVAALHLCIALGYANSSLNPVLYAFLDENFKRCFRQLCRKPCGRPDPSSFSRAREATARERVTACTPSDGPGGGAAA

[16] = biological target: Kappa-type opioid receptor (Homo sapiens) (UniProt P41145); experiment: Inhibition of KOR (unknown origin) at 1 uM relative to control
Kappa-type opioid receptor (Homo sapiens), sequence (P41145 whole entry): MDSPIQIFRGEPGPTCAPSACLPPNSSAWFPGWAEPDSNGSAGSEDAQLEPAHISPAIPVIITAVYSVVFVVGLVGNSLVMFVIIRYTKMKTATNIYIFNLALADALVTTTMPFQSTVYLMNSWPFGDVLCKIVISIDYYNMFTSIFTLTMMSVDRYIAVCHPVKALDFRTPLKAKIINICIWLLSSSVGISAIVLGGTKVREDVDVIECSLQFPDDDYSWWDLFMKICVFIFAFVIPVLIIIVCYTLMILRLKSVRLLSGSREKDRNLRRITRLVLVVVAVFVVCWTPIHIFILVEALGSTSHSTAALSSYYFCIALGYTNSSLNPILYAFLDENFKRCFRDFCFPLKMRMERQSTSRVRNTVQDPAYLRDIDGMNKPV
In short: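 Nonspecific binding defined with 10 µM naloxone. Filtration through PEI-presoaked filters, then scintillation counting.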

[17] = biological target: Cannabinoid receptor 1 (Homo sapiens) (UniProt P21554); experiment: Inhibition of CB1 (unknown origin) at 1 uM relative to control
Cannabinoid receptor 1 (Homo sapiens), sequence (P21554 whole entry): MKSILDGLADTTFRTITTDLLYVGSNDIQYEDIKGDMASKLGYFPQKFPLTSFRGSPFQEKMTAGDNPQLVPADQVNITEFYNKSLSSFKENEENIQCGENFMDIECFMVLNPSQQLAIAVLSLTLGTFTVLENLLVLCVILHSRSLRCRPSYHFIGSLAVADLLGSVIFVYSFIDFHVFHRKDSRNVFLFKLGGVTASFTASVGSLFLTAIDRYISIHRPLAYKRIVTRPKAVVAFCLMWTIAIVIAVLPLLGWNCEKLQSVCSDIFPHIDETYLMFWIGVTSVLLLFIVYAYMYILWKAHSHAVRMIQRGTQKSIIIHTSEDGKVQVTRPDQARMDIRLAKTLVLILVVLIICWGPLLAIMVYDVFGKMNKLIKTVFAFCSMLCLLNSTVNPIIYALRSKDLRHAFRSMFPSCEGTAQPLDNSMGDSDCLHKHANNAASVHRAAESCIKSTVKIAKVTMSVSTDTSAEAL
In short: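 Membranes from rat Chem-1 cells expressing human recombinant CB1, 5 µg per sample, in modified HEPES pH 7.4. […] Nonspecific binding with 10 µM CP 55,940. Compound tested at 1 µM; filtration and counting of specifically bound radioligand.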

[18] = biological target: Cannabinoid receptor 2 (Homo sapiens) (UniProt P34972); experiment: Inhibition of CB2 (unknown origin) at 1 uM relative to control
Cannabinoid receptor 2 (Homo sapiens), sequence (P34972 whole entry): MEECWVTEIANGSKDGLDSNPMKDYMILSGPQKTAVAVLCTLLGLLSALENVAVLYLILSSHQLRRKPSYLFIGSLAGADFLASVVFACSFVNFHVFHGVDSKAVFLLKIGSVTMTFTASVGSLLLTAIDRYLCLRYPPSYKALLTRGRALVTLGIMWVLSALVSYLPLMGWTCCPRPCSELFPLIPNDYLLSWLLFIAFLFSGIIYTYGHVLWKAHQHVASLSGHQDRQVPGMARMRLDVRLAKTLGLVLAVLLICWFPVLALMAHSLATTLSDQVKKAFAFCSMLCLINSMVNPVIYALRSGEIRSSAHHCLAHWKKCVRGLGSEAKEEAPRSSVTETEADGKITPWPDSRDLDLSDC
In short: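 Membranes from CHO-K1 cells expressing human CB2, 30 µg per sample, in modified HEPES pH 7.0. […] Nonspecific binding with 10 µM R(+)-WIN-55,212-2. Compound tested at 1 µM; bound radioligand counted after filtration.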

[19] = biological target: Sigma non-opioid intracellular receptor 1 (Rattus norvegicus, UniProt Q9R0C9); experiment: Displacement of [3H]-(+)-pentazocine from rat liver homogenate S1R incubated for 120 mins by liquid scintillation counting method; type: tissue-based
Sigma non-opioid intracellular receptor 1 (Rattus norvegicus, UniProt Q9R0C9), sequence (Q9R0C9 whole entry): as the sequence (Q9R0C9 whole entry) above

[20] = system: Mus musculus; experiment: Anti-allodynic activity against capsaicin-induced wild type CD1 mouse allodynia model assessed as reversal of capsaicin induced hypersensitivity by measuring latency value at 5 mg/kg, sc preincubated for 30 mins followed by capsaicin addition (reference value: 13.51 +/- 1.93 sec); type: functional, organism-based
[21] = system: Mus musculus; experiment: Anti-allodynic activity against capsaicin-induced wild type CD1 mouse allodynia model assessed as reversal of capsaicin induced hypersensitivity by measuring latency value at 10 mg/kg, sc preincubated for 5 with […] followed by compound addition for 30 mins prior to capsaicin stimulation; type: functional, organism-based

C=CCN1CC[C@@]2(C)C[C@@H]1Cc1ccc(O)cc12
Ratio Ki [1]: 5.8

c1ccc(CCN2CCC3(CCN(CCc4ccccc4)C3)C2)cc1
Activity [2]: Toxic | Activity [3]: Toxic | Activity [4]: Toxic | Activity [5]: Dose-Dependent Effect | Activity [6]: inactive

COC1Cc2ccccc2C2(CCC(N(C)CC3CCCCC3)CC2)O1 (stereo not given)
Ki [7]: 1.9 nM | Ki [8]: 12 nM

CC(C)C[C@H](CN)CC(=O)O [PREGABALIN]
Activity [9]: Toxic

CN1CCN(CCc2ccc(Cl)c(Cl)c2)CC1
Activity [10]: inactive

N#Cc1ccc(N2CCC3(CCN(CCc4ccccc4)C3)C2)cc1 (stereo not given)
Activity [2]: Toxic | Activity [5]: Dose-Dependent Effect | Activity ([5]; 0.5 h, at 10 to 40 mg/kg): 100% | Activity [11]: Active | Activity [12]: inactive | Activity [13]: Non-Toxic | inhibition [14]: < 50% | inhibition [15]: < 50% | inhibition [16]: < 50% | inhibition [17]: < 50% | inhibition [18]: < 50%

c1ccc(CN2CCC3(CCc4ccccc4S3)CC2)cc1
Ki [7]: 9.2 nM | Ki [8]: 6.4 nM

c1ccc(CCN2CCC3(CCN(c4ccccc4)C3)C2)cc1 (stereo not given)
Activity [2]: Toxic | Activity [3]: Toxic | Activity [4]: Toxic | Activity [5]: Dose-Dependent Effect | Activity [6]: inactive

c1ccc2c(c1)Nc1ccccc1S2 [PHENOTHIAZINE]
Ki [19]: 4.3 nM

O=[N+]([O-])c1ccc(N2CCC3(CCN(CCc4ccccc4)C3)C2)cc1 (stereo not given)
Activity [4]: 50% | Activity [5]: Dose-Dependent Effect | Activity ([5]; 0.5 h, at 10 to 40 mg/kg): 100% | Activity [20]: Active | Activity [21]: inactive

Cl.O=C(OCCN1CCOCC1)C1(c2ccccc2)CCCCC1
Activity [3]: Toxic

O=C(Cc1ccc(Cl)c(Cl)c1)N1CCC2(CCN(CCc3ccccc3)C2)C1 (stereo not given)
Activity [5]: Dose-Dependent Effect | Activity ([5]; 0.5 h, at 10 to 40 mg/kg): 100% | Activity [10]: inactive

c1ccc(CN2CCC3(CC2)OCC(c2ccccc2)CO3)cc1
Ki [7]: 0.013 nM | Ki [8]: 813 nM
